Data on twelve molecules can be found in ChEMBL document CHEMBL1135657, “Novel dual inhibitors of AChE and MAO derived from hydroxy aminoindan and phenethylamine as potential treatment for Alzheimer's disease” (J Med Chem, 2002).

Series [1] has as its target T1, Butyrylcholinesterase (Equus caballus, UniProt Q9N1N9). The series is described as follows: In vitro inhibitory concentration against Butyrylcholinesterase of horse serum; value ranges from 0.20-0.36. The procedure, abridged: (§1)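 Ellman assay followed, with 200 µM butyrylthiocholine as substrate. Runs were in triplicate with four-point dose-response curves. IC50 and fiducial limits came from log concentration versus % inhibition.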

Series [2] addresses T2, Acetylcholinesterase (Homo sapiens, UniProt P22303). The series is described as follows: In vitro inhibitory concentration against purified Acetylcholinesterase of human erythrocytes; value ranges from 0.32-0.98.
Series [3] addresses T1, Butyrylcholinesterase. The series is described as follows: In vitro inhibitory concentration against Butyrylcholinesterase of horse serum; value ranges from 1.00-1.20. The method, boiled down: as §1
Series [4] addresses T3, Amine oxidase [flavin-containing] A (Rattus norvegicus, UniProt P21396).
T3 sequence (P21396 whole entry): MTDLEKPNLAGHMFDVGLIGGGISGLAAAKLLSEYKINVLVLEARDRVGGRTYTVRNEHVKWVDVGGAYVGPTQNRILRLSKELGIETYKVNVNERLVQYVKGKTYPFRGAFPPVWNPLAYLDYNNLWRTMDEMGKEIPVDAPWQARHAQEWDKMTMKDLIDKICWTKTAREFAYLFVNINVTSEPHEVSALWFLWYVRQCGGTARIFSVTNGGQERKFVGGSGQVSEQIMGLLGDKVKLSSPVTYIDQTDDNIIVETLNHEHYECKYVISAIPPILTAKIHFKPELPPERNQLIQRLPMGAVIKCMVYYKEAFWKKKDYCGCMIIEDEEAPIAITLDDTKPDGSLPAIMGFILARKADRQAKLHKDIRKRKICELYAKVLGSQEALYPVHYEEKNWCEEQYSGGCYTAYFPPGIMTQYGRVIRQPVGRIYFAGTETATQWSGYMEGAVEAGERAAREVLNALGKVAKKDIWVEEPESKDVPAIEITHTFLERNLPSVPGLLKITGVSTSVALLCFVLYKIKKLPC
The series is described as follows: In vitro inhibitory concentration against Monoamine oxidase A of rat brain homogenates; value ranges from 6.3-7.7. In kind it is tissue-based.

Series [5] deals with T4, Amine oxidase [flavin-containing] B (Rattus norvegicus, UniProt P19643).
T4 sequence (P19643 whole entry): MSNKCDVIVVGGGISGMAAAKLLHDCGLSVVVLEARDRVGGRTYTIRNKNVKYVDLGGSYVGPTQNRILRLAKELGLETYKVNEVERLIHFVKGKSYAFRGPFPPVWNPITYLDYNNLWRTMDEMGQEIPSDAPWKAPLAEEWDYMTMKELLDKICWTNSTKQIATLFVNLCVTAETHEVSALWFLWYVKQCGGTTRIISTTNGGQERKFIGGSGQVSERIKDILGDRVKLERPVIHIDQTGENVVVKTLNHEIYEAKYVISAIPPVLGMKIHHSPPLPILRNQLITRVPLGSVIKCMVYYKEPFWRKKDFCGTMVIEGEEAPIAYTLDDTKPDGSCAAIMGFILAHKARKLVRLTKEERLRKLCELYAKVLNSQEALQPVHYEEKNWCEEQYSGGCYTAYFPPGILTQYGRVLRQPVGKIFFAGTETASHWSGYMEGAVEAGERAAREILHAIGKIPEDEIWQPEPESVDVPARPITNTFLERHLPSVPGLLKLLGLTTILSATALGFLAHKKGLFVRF
Put plainly: In vitro inhibitory concentration against Monoamine oxidase B of rat brain homogenates; value ranges from 4.8-6.9. In kind it is tissue-based.

Series [6] deals with T2, Acetylcholinesterase.
For series [7], the target named is T1, Butyrylcholinesterase. The series is described as follows: In vitro inhibitory concentration against Butyrylcholinesterase of horse serum; value ranges from 1.6-2.4. The procedure, abridged: as §1
The target of series [8] is T4, Amine oxidase [flavin-containing] B. Put plainly: In vitro inhibitory concentration against Monoamine oxidase B of rat brain homogenates; value ranges from 0.19-0.44. In kind it is tissue-based. The procedure, abridged: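 Rat brain homogenate (in 0.3 M sucrose) as enzyme source; compounds diluted 10⁻²M to 10⁻⁹M in 0.05 M phosphate buffer with 0.15 μM clorgyline; preincubated 60 min at 37 °C, then 10 μM ¹⁴C-phenylethylamine added for 20 min more; stopped with citric acid; metabolites extracted into toluene/ethyl acetate, scintillation counted; activity as % of control, tranylcypromine blank.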

The target in series [9] is T2, Acetylcholinesterase. Put plainly: In vitro inhibitory concentration against purified Acetylcholinesterase of human erythrocytes; value ranges from 0.44-0.49.
Series [10] deals with T2, Acetylcholinesterase. The series is described as follows: In vitro inhibitory concentration against purified Acetylcholinesterase of human erythrocytes; value ranges from 31.2-202.
Series [11] addresses T1, Butyrylcholinesterase. Put plainly: In vitro inhibitory concentration against Butyrylcholinesterase of horse serum; value ranges from 1.19-6.10. The procedure, abridged:
as §1

The target in series [12] is T2, Acetylcholinesterase. Put plainly: In vitro inhibitory concentration against purified Acetylcholinesterase of human erythrocytes; value ranges from 252-806.
The target of series [13] is T1, Butyrylcholinesterase. The series is described as follows: In vitro inhibitory concentration against Butyrylcholinesterase of horse serum; value ranges from 10.7-43.7. The procedure, abridged: as §1
For series [14], the target named is T2, Acetylcholinesterase. The source holds these as a separate data set.
Series [15] addresses T1, Butyrylcholinesterase. The series is described as follows: In vitro inhibitory concentration against Butyrylcholinesterase of horse serum; value ranges from 29.6-110. The procedure, abridged:
as §1

In series [16] the target is T2, Acetylcholinesterase. Put plainly: In vitro inhibitory concentration against purified Acetylcholinesterase of human erythrocytes; value ranges from 0.54-0.56.
Series [17] concerns the target T1, Butyrylcholinesterase.
The target of series [18] is T2, Acetylcholinesterase. The series is described as follows: In vitro inhibitory concentration against purified Acetylcholinesterase of human erythrocytes; value ranges from 0.012-0.014.
Series [19] concerns the target T4, Amine oxidase [flavin-containing] B. The series is described as follows: In vitro inhibitory concentration against Monoamine oxidase B of rat brain homogenates. It counts as tissue-based.
Series [20] concerns the target T3, Amine oxidase [flavin-containing] A. Put plainly: In vitro inhibitory concentration against Monoamine oxidase A of rat brain homogenates; value ranges from 5.6-19.6. In kind it is tissue-based.
Series [21] addresses T4, Amine oxidase [flavin-containing] B. Put plainly: In vitro inhibitory concentration against Monoamine oxidase B of rat brain homogenates; value ranges from 80.-92.
Series [22] deals with T3, Amine oxidase [flavin-containing] A. Put plainly: In vitro inhibitory concentration against Monoamine oxidase A of rat brain homogenates; value ranges from 0.22-0.29. It counts as tissue-based.
The target of series [23] is T2, Acetylcholinesterase. This is another data set of the same source.
The target of series [24] is T1, Butyrylcholinesterase. Put plainly: In vitro inhibitory concentration against Butyrylcholinesterase of horse serum; value ranges from 0.34-1.03. The procedure, abridged:
as §1

Series [25] addresses T3, Amine oxidase [flavin-containing] A. The series is described as follows: In vitro inhibitory concentration against Monoamine oxidase A of rat brain homogenates; value ranges from 30-230. In kind it is tissue-based.
The nature of series [26]: Bimolecular rate constant for carbamoylation of ACHE. In kind it is ADME. The method, boiled down:
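Human erythrocyte AChE preincubated with inhibitor at 37 °C in 0.1 M phosphate buffer, pH 7.4, under Ellman conditions with 200 µM […]. Pseudo-first-order rate constants (k_obs) for progressive inhibition were obtained at 4-5 inhibitor concentrations. The apparent bimolecular carbamylation constant k_i was calculated from these.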

Series [27] is described as follows: Pseudo-first order rate constant for carbamoylation of ACHE at 100 (uM) concentration. In kind it is ADME. The method, boiled down:
(§2)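 Human erythrocyte AChE, same Ellman conditions: 200 µM […], 60 min preincubation at 37 °C, 0.1 M phosphate pH 7.4. Progressive inhibition followed at 4-5 inhibitor concentrations. Pseudo-first-order k_obs (min⁻¹) derived per concentration; apparent bimolecular carbamylation constant k_i calculated from these.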

Series [28] can be described thus: Pseudo-first order rate constant for carbamoylation of ACHE at 300 (uM) concentration. It counts as ADME. The method, boiled down:
as §2

The nature of series [29]: Pseudo-first order rate constant for carbamoylation of ACHE at 400 (uM) concentration. In kind it is ADME. The procedure, abridged:
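Pseudo-first-order rate constants kobs measured at 4-5 inhibitor concentrations following Bar-On et al. Apparent bimolecular carbamylation constant ki calculated from these.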

Series [30] can be described thus: Pseudo-first order rate constant for carbamoylation of ACHE at 50 (uM) concentration. In kind it is ADME. The procedure, abridged: as §2
The target in series [31] is T2, Acetylcholinesterase. Put plainly: In vitro inhibitory concentration against purified Acetylcholinesterase of human erythrocytes; value ranges from 42.5-45.9.
Series [32] concerns the target T4, Amine oxidase [flavin-containing] B. The series is described as follows: In vitro inhibitory concentration against Monoamine oxidase B of rat brain homogenates; value ranges from 18-59. In kind it is tissue-based.
Series [33] deals with T3, Amine oxidase [flavin-containing] A. Put plainly: In vitro inhibitory concentration against Monoamine oxidase A of rat brain homogenates; value ranges from 315-465. It counts as tissue-based.

pIC50: −log10 of the molar value.

T1 sequence (Q9N1N9 whole entry): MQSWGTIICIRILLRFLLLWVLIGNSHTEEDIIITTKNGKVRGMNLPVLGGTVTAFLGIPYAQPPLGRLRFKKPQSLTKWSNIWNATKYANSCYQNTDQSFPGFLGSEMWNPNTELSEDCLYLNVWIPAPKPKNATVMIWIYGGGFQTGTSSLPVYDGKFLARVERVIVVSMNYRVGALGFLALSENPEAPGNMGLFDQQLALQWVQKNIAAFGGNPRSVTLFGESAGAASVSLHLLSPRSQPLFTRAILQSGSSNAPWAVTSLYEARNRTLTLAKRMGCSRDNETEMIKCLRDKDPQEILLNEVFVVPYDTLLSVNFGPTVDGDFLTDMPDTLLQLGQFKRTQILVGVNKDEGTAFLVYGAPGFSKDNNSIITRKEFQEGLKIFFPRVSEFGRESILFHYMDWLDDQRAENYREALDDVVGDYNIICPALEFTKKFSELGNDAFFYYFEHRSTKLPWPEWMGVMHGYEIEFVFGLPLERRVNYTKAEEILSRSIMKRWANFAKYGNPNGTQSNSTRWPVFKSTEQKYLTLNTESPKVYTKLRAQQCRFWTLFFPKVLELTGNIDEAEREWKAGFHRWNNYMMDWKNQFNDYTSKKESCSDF
T2 sequence (P22303 whole entry): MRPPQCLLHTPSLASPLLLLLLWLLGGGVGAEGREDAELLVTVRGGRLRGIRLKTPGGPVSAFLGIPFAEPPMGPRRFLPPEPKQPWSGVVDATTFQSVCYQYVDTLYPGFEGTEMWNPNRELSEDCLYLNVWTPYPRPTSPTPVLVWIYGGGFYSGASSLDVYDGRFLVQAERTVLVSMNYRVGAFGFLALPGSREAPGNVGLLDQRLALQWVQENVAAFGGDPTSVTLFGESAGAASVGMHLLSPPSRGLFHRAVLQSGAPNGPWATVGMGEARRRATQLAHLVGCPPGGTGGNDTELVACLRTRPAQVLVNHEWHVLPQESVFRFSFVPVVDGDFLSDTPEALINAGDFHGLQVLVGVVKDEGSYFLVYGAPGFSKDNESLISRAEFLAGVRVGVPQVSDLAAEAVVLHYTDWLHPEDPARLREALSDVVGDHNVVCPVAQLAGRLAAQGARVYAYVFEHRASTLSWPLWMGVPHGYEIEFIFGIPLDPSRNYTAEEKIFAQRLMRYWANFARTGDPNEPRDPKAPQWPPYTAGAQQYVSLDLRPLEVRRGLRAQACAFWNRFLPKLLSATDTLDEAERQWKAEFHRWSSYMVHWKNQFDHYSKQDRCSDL

`C#CC(C)NCCc1cccc(OC(=O)N(C)CC)c1` (stereo not drawn) showed a negative logarithm of the IC50 (pIC50) against Butyrylcholinesterase [1] of 6.62.

On to `C#CCNC(C)Cc1cccc(OC(=O)N(C)C)c1` (stereo not drawn), for which the negative logarithm of the IC50 (pIC50) against Acetylcholinesterase [2] is 6.27; against Butyrylcholinesterase [3] it was 5.96; in series [4], 5.16; in [5], 5.24.

For the molecule `C#CCNCCc1cccc(OC(=O)N(C)CCC)c1`, the pIC50 against Acetylcholinesterase [6] was 4.81; on Butyrylcholinesterase [7], 5.72; in series [8], 6.54.

`CN(C)C(=O)Oc1cccc2c1C(N)CC2` (stereo not drawn) had a pIC50 on Acetylcholinesterase [9] of 6.34.

`C#CCNC1CCc2ccc(OC(=O)N(CC)CCCC)cc21` (stereo not drawn): the pIC50 is 4.14 against Acetylcholinesterase [10] and 5.52 at Butyrylcholinesterase [11].

For `C#CCN(C)C1CCc2cccc(OC(=O)N(C)CC)c21` (stereo not drawn), the pIC50 on Acetylcholinesterase [12] is 3.36; against Butyrylcholinesterase [13], 4.70.

As for `C#CCNC1CCc2ccc(OC(=O)N(C)CCCC)cc21` (stereo not drawn), the pIC50 is 4.95 on Acetylcholinesterase [14] and 4.27 against Butyrylcholinesterase [15].

In the case of `C#CCNC1CCc2ccc(OC(=O)N(C)c3ccccc3)cc21` (stereo not drawn), the negative-log IC50 (pIC50) against Acetylcholinesterase [16] was 6.26; against Butyrylcholinesterase [17] it was 4.78.

Turning to `CN(C)C(=O)Oc1cccc2c1CCC2N(C)C` (stereo not drawn), the pIC50 against Acetylcholinesterase [18] is 7.89; in series [19], below 3.00; in series [20], 5.00.

As to `C#CCNC1CCc2c(OC(=O)N(C)C)cccc21` (stereo not drawn), the values for the pIC50 (in [21]; in [22]; on Acetylcholinesterase [23]) were 4.07, 6.59 and 7.28, respectively.

For `CN(C)C(=O)Oc1ccc2c(c1)C(N)CC2` (stereo not drawn), the pIC50 at Butyrylcholinesterase [24] was 6.20; in series [25], 4.10.

Take `C#CCNC1CCc2c(Cl)cc(OC(=O)N(C)CCC)cc21.Cl` (stereo not drawn): the “Bimolecular carbamoylation rate constant (ki)” value in [26] was 0.983 M⁻¹ s⁻¹. Besides, the K obs was 22 min⁻¹ in series [27], 34 min⁻¹ in series [28], 38 min⁻¹ in series [29] and 17 min⁻¹ in [30]. Also, the negative-log IC50 (pIC50) on Acetylcholinesterase [31] is 4.36; in [32] it was 4.49; in series [33] it was 3.43.

As a reminder, the pIC50 is −log10 of the IC50, conventionally taken in molar units.
